≈ marks a conversion by molar mass, not a printed value. Blank lines part the entries; values can stand above or below the compound they belong to. Calls of active or inactive are those of the source. The rule behind the calls is not given here.
What was measured:
[1] = target: T1, UDP-3-O-acyl-N-acetylglucosamine deacetylase (Pseudomonas aeruginosa (strain ATCC 15692 / PAO1 / 1C / PRS 101 / LMG12228), UniProt P47205); assay: Inhibition of Pseudomonas aeruginosa LpxC using UDP-3-O-(R-hydroxydecanoyl)-N-acetylglucosamine as substrate preincubated for 30 mins followed by substrate addition measured after 20 mins by LC-MS/MS analysis
T1 sequence (P47205 whole entry): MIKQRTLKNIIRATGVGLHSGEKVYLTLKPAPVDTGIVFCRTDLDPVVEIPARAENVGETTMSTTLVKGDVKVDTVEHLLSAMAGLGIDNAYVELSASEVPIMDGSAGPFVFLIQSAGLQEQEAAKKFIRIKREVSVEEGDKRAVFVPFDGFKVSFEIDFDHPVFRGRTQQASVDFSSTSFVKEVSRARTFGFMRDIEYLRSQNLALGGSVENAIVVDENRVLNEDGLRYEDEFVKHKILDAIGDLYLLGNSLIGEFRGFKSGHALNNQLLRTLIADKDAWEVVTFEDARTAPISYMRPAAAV

[2] = system: Pseudomonas aeruginosa; assay: Antibacterial activity against Pseudomonas aeruginosa PAO1 K767 after 18 to 24 hrs; assay type: functional
In short: (§1)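 Broth MIC per CLSI guidelines in cation-adjusted Mueller Hinton broth. Compounds were dissolved and serially diluted in DMSO (carbapenems in water) before addition to plates. Incubation was at 37 °C for 18−24 h. MIC is the lowest concentration preventing visible growth. MIC50/MIC90 are the concentrations inhibiting 50% or 90% of isolates tested.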

[3] = system: Pseudomonas aeruginosa; assay: Antibacterial activity against mexAB-oprM deficient Pseudomonas aeruginosa K1119 after 18 to 24 hrs; assay type: functional; in short: as §1
[4] = system: Pseudomonas aeruginosa; assay: Antibacterial activity against hypersusceptible Pseudomonas aeruginosa Z61 after 18 to 24 hrs; assay type: functional; in short: as §1
[5] = system: Pseudomonas aeruginosa; assay: Antibacterial activity against Pseudomonas aeruginosa clinical isolate after 18 to 24 hrs; assay type: functional
[6] = Cytotoxicity against human K562 cells assessed as reduction in cell viability after 72 hrs by WST1 assay; assay type: cell-based
In short: (§2)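 Cells were grown and assayed in medium with 10% heat-inactivated FBS and exposed to compound for 72 h. Metabolic activity was read as WST-1 cleavage to formazan at A450, with puromycin as positive control. CC50 (50% reduction in viability) was calculated from dose-response curves.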

[7] = Solubility of the compound at pH 6.8 by high throughput screening assay; assay type: physicochemical; details: buffer
[8] = Protein binding in mouse plasma; assay type: ADME, cell-free; details: read-out: PPB (converted)
[9] = Protein binding in rat plasma; assay type: ADME, cell-free; details: read-out: PPB (converted)
[10] = Protein binding in human plasma; assay type: ADME, cell-free; details: read-out: PPB (converted)
[11] = Cytotoxicity against human HepG2 cells assessed as reduction in cell viability after 72 hrs by WST1 assay; assay type: cell-based; in short: as §2
[12] = system: Pseudomonas aeruginosa; assay: Antibacterial activity against Pseudomonas aeruginosa clinical isolate infected in iv dosed BalbC mouse neutropenic model assessed as concentration required to show reduction in bacterial burden in lung of 2 log below stasis administered as bid at 2 and 8 hrs post infection measured after 24 hrs
[13] = system: Pseudomonas aeruginosa; assay: Antibacterial activity against Pseudomonas aeruginosa NB52001 after 18 to 24 hrs; assay type: functional; in short: as §1
[14] = system: Escherichia coli; assay: Antibacterial activity against efflux pump deficient Escherichia coli after 18 to 24 hrs; assay type: functional
In short: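 MIC per CLSI guidelines. Strains grown in cation-adjusted Mueller Hinton broth. Compounds dissolved in DMSO and serially diluted in DMSO (carbapenems in water) before addition to microtiter plates. Incubation at 37 °C for 18−24 h. MIC is the lowest concentration preventing visible growth.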

[15] = target: Protein deacetylase HDAC6 (Homo sapiens, UniProt Q9UBN7); assay: Inhibition of human HDAC6
[16] = system: Alcaligenes; assay: Antibacterial activity against Alcaligenes xylosus NB56002 after 18 to 24 hrs; assay type: functional; in short: as §1
[17] = system: Klebsiella oxytoca; assay: Antibacterial activity against Klebsiella oxytoca NB30007 after 18 to 24 hrs; assay type: functional; in short: as §1
[18] = target: Histone deacetylase 11 (Homo sapiens, UniProt Q96DB2); assay: Inhibition of human HDAC11
[19] = target: Histone deacetylase 2 (Homo sapiens, UniProt Q92769); assay: Inhibition of human HDAC2
[20] = system: Proteus mirabilis; assay: Antibacterial activity against Proteus mirabilis NB32022 after 18 to 24 hrs; assay type: functional; in short: as §1
[21] = system: Klebsiella aerogenes; assay: Antibacterial activity against Enterobacter aerogenes NB24004 after 18 to 24 hrs; assay type: functional; in short: as §1
[22] = system: Pseudomonas aeruginosa; assay: Antibacterial activity against Pseudomonas aeruginosa ATCC 27853 in CD1 mouse thigh infection model assessed as reduction in bacterial burden in thigh at 160 to 320 mg/kg, iv administered at 2 hrs post infection measured after 24 hrs
[23] = system: Pseudomonas aeruginosa; assay: Antibacterial activity against Pseudomonas aeruginosa NB52096 after 18 to 24 hrs; assay type: functional; in short: as §1
[24] = target: Histone deacetylase 8 (Homo sapiens, UniProt Q9BY41); assay: Inhibition of human HDAC8
[25] = system: Stenotrophomonas maltophilia; assay: Antibacterial activity against Stenotrophomonas maltophilia NB55011 after 18 to 24 hrs; assay type: functional; in short: as §1
[26] = system: Acinetobacter baumannii; assay: Antibacterial activity against Acinetobacter baumannii NB48015 after 18 to 24 hrs; assay type: functional; in short: as §1
[27] = target: Polyamine deacetylase HDAC10 (Homo sapiens, UniProt Q969S8); assay: Inhibition of human HDAC10
[28] = system: Klebsiella pneumoniae; assay: Antibacterial activity against Klebsiella pneumoniae NB29018 after 18 to 24 hrs; assay type: functional; in short: as §1
[29] = target: Histone deacetylase 1 (Homo sapiens, UniProt Q13547); assay: Inhibition of human HDAC1
[30] = system: Escherichia coli; assay: Antibacterial activity against Escherichia coli NB27047 after 18 to 24 hrs; assay type: functional; in short: as §1
[31] = target: Histone deacetylase 5 (Homo sapiens, UniProt Q9UQL6); assay: Inhibition of human HDAC5
[32] = target: Histone deacetylase 4 (Homo sapiens, UniProt P56524); assay: Inhibition of human HDAC4
[33] = target: Histone deacetylase 9 (Homo sapiens, UniProt Q9UKV0); assay: Inhibition of human HDAC9
[34] = system: Burkholderia cepacia; assay: Antibacterial activity against Burkholderia cepacia NB49016 after 18 to 24 hrs; assay type: functional; in short: as §1
[35] = target: Histone deacetylase 3 (Homo sapiens, UniProt O15379); assay: Inhibition of human HDAC3
[36] = system: Pseudomonas aeruginosa; assay: Antibacterial activity against Pseudomonas aeruginosa clinical isolate infected in iv dosed BalbC mouse neutropenic model assessed as concentration required to show bacterial stasis in lung administered as bid at 2 and 8 hrs post infection measured after 24 hrs
[37] = target: Histone deacetylase 7 (Homo sapiens, UniProt Q8WUI4); assay: Inhibition of human HDAC7
Histone deacetylase 7, sequence (Q8WUI4 whole entry): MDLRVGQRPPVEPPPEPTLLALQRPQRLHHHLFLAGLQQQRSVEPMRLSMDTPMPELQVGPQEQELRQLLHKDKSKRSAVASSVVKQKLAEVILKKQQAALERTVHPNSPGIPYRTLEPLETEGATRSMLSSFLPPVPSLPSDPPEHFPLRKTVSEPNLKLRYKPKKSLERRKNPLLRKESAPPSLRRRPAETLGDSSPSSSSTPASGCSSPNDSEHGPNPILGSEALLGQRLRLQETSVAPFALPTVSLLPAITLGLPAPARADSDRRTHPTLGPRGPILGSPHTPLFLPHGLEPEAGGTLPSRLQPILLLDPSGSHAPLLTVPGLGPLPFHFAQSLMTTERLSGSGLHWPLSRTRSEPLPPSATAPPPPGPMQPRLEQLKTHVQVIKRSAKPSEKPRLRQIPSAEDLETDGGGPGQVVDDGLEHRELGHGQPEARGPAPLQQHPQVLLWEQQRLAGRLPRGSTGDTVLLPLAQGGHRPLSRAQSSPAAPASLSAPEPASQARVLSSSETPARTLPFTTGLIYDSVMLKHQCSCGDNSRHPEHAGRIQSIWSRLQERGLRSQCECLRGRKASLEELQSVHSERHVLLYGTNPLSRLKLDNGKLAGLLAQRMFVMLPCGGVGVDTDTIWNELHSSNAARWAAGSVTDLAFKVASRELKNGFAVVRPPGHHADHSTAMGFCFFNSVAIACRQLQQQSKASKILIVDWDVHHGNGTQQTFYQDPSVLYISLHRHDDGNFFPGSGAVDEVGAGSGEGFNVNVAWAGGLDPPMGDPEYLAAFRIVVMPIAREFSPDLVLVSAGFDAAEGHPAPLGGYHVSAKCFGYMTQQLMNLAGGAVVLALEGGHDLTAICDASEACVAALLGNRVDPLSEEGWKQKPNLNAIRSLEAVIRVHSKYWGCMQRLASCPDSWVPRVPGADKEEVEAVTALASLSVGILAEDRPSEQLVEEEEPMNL

Histone deacetylase 2, sequence (Q92769 whole entry): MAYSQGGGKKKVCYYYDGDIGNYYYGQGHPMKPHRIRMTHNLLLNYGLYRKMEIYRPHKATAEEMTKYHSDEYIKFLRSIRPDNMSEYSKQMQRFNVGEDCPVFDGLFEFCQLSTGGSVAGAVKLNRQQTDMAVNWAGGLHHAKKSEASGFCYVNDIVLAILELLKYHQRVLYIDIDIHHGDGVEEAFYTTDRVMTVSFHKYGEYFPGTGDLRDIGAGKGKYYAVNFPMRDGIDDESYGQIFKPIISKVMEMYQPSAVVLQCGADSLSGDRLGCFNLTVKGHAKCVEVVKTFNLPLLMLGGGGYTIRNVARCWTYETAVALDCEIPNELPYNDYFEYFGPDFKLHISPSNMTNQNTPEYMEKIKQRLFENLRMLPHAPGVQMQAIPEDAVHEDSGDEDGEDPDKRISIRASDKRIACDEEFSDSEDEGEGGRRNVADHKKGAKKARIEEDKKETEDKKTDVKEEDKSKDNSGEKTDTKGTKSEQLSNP
Histone deacetylase 11, sequence (Q96DB2 whole entry): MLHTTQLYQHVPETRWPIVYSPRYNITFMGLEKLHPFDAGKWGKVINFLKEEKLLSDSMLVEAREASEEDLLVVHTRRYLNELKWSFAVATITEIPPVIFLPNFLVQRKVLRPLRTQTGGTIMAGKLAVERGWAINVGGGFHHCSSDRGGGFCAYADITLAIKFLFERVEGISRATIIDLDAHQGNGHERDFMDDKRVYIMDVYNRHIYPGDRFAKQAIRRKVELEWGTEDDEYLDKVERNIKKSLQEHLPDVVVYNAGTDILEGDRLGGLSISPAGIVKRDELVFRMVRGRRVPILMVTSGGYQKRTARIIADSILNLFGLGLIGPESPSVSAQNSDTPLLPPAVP
Histone deacetylase 3, sequence (O15379 whole entry): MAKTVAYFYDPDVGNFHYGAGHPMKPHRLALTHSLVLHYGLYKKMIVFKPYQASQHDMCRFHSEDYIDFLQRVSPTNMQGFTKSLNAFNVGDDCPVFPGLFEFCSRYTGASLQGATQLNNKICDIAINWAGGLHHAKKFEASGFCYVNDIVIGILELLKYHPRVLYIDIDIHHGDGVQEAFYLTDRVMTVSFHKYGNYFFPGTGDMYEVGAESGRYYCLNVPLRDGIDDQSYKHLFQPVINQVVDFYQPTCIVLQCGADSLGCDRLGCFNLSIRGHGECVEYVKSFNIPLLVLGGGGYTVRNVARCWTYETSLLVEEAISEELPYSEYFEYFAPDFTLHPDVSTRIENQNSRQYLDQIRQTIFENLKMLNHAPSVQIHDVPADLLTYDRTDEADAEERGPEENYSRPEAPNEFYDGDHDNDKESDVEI
Histone deacetylase 4, sequence (P56524 whole entry): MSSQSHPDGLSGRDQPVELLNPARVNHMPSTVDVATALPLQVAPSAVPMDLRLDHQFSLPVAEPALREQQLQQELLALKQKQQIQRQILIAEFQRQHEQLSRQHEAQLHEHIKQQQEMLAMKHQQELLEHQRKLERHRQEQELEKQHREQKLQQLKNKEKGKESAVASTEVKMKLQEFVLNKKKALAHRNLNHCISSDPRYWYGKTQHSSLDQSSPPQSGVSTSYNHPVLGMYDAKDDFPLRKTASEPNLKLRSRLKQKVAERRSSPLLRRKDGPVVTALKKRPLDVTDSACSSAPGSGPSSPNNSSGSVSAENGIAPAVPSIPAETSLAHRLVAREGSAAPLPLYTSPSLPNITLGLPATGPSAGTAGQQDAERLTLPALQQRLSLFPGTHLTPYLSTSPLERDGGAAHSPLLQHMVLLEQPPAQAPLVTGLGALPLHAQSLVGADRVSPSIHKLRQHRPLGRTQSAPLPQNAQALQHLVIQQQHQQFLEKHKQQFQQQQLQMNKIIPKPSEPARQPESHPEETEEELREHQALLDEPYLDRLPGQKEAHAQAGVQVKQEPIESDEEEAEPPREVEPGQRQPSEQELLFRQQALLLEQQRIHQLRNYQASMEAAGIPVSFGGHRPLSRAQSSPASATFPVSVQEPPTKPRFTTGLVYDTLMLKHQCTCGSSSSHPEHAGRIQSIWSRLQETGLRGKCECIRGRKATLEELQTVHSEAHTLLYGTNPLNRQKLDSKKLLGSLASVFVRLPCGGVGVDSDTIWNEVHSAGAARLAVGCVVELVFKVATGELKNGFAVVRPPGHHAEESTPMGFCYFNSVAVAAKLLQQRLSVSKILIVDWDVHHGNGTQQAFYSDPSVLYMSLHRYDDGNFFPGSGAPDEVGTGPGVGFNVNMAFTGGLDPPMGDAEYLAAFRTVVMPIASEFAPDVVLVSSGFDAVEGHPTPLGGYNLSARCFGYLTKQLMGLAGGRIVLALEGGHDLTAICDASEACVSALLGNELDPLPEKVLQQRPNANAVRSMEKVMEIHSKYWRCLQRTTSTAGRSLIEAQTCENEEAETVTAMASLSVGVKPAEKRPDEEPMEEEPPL
Histone deacetylase 5, sequence (Q9UQL6 whole entry): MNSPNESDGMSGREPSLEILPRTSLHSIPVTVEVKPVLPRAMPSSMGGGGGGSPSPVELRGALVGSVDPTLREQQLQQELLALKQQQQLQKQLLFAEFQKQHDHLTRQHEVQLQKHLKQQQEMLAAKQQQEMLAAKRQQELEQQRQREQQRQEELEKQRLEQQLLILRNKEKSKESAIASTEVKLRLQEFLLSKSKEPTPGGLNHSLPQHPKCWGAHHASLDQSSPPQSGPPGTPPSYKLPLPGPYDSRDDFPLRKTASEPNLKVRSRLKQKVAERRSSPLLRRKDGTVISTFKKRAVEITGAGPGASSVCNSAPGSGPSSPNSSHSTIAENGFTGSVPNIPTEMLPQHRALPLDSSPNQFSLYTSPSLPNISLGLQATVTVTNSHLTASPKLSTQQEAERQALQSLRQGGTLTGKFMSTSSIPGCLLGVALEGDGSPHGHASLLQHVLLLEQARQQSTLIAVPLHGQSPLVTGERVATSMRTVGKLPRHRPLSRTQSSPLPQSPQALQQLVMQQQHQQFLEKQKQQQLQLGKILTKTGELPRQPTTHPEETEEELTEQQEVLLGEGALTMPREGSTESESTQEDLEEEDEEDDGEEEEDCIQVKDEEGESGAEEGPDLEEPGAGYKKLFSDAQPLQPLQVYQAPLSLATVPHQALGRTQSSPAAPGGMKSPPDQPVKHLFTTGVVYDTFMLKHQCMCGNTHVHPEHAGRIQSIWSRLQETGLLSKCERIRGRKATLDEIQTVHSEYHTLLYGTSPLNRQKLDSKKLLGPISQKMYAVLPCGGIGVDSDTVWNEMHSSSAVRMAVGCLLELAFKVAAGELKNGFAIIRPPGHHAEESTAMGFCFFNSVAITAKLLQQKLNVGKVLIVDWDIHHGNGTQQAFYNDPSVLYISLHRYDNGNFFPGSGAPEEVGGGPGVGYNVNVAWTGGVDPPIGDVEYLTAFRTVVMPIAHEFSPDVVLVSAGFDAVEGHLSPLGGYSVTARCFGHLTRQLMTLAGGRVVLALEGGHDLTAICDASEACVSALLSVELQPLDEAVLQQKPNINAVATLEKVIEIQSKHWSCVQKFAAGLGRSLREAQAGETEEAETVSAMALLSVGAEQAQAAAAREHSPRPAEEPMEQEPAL
Histone deacetylase 1, sequence (Q13547 whole entry): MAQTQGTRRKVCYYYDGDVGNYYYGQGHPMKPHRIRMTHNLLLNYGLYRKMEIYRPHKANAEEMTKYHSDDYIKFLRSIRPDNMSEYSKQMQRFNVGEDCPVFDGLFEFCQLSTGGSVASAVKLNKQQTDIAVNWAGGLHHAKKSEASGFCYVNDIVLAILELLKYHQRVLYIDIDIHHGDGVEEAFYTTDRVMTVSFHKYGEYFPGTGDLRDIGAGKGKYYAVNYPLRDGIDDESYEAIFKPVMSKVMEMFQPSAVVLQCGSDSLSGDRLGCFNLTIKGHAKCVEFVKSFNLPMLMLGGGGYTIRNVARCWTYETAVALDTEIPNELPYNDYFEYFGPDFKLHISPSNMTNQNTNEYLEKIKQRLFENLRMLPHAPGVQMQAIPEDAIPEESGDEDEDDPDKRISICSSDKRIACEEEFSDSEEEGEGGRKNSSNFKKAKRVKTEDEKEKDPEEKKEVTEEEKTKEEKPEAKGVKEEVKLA

IC50 [1]: 0.117 µM
MIC [2]: 128 µg/mL (≈ 428 µM)
MIC [3]: 16 µg/mL (≈ 53.4 µM)
MIC [4]: 32 µg/mL (≈ 107 µM)
Compound: C[C@@H](N)[C@H](NC(=O)[C@H]1CC[C@H](C(C)(C)C)CC1)C(=O)NO

IC50 [1]: 0.00146 µM
MIC [2]: 2 µg/mL (≈ 5.86 µM)
solubility ([7]; read-out: solubility): 4 µg/mL
MIC [3]: 0.06 µg/mL (≈ 0.176 µM)
MIC [4]: 0.25 µg/mL (≈ 0.732 µM)
Compound: CCc1ccc(-c2ccc(C(=O)N[C@H](C(=O)NO)[C@@H](C)N)cc2)cc1
CC50 at 72 h [6]: 7.37 µM
CC50 at 72 h [11]: 12.8 µM

MIC50 [5]: 0.5 µg/mL
MIC90 [5]: 2 µg/mL
Compound: COLISTIN

IC50 [1]: 0.039 µM
MIC [2]: 16 µg/mL (≈ 44.5 µM)
MIC [3]: 0.25 µg/mL (≈ 0.696 µM)
MIC [4]: 1 µg/mL (≈ 2.78 µM)
Compound: CC#CCOc1ccc(C(=O)N[C@H](C(=O)NO)[C@@H](N)C(F)(F)F)cc1

MIC [2]: 16 µg/mL (≈ 33.2 µM)
MIC [3]: 0.125 µg/mL (≈ 0.26 µM)
MIC [4]: 1 µg/mL (≈ 2.08 µM)
Compound: CCc1ccc(-c2ccc(C(=O)N[C@H](C(=O)NO)[C@@H](C)NCC(=O)N3CCNC(=O)C3)cc2)cc1

IC50 [1]: 0.9 µM
MIC [2]: > 128 µg/mL
MIC [3]: 16 µg/mL (≈ 48 µM)
MIC [4]: 32 µg/mL (≈ 96 µM)
Compound: CC#CCOc1ccc(C(=O)N[C@H](C(=O)NO)[C@H](N)C(C)C)cc1

IC50 [1]: 0.268 µM
MIC [2]: 32 µg/mL (≈ 103 µM)
MIC [3]: 1 µg/mL (≈ 3.23 µM)
MIC [4]: 4 µg/mL (≈ 12.9 µM)
Compound: C[C@@H](N)[C@H](NC(=O)c1ccc(OC(C)(C)C)cc1)C(=O)NO

MIC50 [5]: 16 µg/mL (≈ 21.4 µM)
MIC90 [5]: > 128 µg/mL
Compound: CC[C@H]1OC(=O)[C@H](C)[C@@H](O[C@H]2C[C@@](C)(OC)[C@@H](O)[C@H](C)O2)[C@H](C)[C@@H](O[C@@H]2O[C@H](C)C[C@H](N(C)C)[C@H]2O)[C@](C)(O)C[C@@H](C)CN(C)[C@H](C)[C@@H](O)[C@]1(C)O [AZITHROMYCIN]

The remaining lines, values behind:

Compound: CC(C)(O/N=C(\C(=O)N[C@@H]1C(=O)N2C(C(=O)[O-])=C(C[n+]3ccccc3)CS[C@H]12)c1csc(N)n1)C(=O)O [CEFTAZIDIME]
MIC50 [5]: 4 µg/mL (≈ 7.32 µM)
MIC90 [5]: > 128 µg/mL

Compound: C[C@@H](NCC(=O)N1CCNC(=O)C1)[C@H](NC(=O)c1ccc(C#Cc2ccccc2)cc1)C(=O)NO
IC50 [1]: 0.00419 µM
MIC [2]: 32 µg/mL (≈ 67 µM)
CC50 at 72 h [6]: > 100 µM
solubility [7]: 0.392 µM
MIC [3]: 0.5 µg/mL (≈ 1.05 µM)
MIC [4]: 4 µg/mL (≈ 8.38 µM)

Compound: C[C@@H](N)[C@H](NC(=O)c1ccc(C#Cc2ccccc2)cc1)C(=O)NO
fraction unbound [8]: 0.086
IC50 [1]: 0.00356 µM
fraction unbound [9]: 0.072
MIC [2]: 1 µg/mL (≈ 2.96 µM)
fraction unbound [10]: 0.081
CC50 at 72 h [6]: 29.5 µM
MIC [3]: 0.25 µg/mL (≈ 0.741 µM)
MIC [4]: 0.25 µg/mL (≈ 0.741 µM)

Compound: C[C@@H](O)[C@H]1C(=O)N2C(C(=O)O)=C(SCCNC=N)C[C@H]12 [IMIPENEM ANHYDROUS]
MIC50 [5]: 2 µg/mL (≈ 6.68 µM)
MIC90 [5]: 16 µg/mL (≈ 53.4 µM)

Compound: CCN1CCN(C(=O)N[C@@H](C(=O)N[C@@H]2C(=O)N3[C@@H]2SC(C)(C)[C@@H]3C(=O)O)c2ccccc2)C(=O)C1=O [PIPERACILLIN]
MIC50 [5]: 32 µg/mL (≈ 61.8 µM)
MIC90 [5]: > 128 µg/mL

Compound: CC#CCOc1ccc(C(=O)N[C@H](C(=O)NO)[C@H](N)C2CC2)cc1
IC50 [1]: 0.362 µM
MIC [2]: 32 µg/mL (≈ 96.6 µM)
MIC [3]: 2 µg/mL (≈ 6.04 µM)
MIC [4]: 4 µg/mL (≈ 12.1 µM)

Compound: CC#CCOc1ccc(C(=O)N[C@H](C(=O)NO)C(C)(C)N)cc1
Activity [12]: 20 mg/kg/day
MIC [13]: 1 µg/mL (≈ 3.13 µM)
MIC [14]: 1 to 2 µg/mL (≈ 3.13 to 6.26 µM)
fraction unbound [8]: 0.772
IC50 [15]: > 30 µM
MIC [16]: 16 µg/mL (≈ 50.1 µM)
MIC [17]: 16 µg/mL (≈ 50.1 µM)
fraction unbound [9]: 0.779
IC50 [18]: > 30 µM
IC50 [19]: > 30 µM
MIC [2]: 0.5 µg/mL (≈ 1.57 µM)
MIC [20]: 64 µg/mL (≈ 200 µM)
MIC [21]: > 128 µg/mL
Activity [22]: Active
MIC [23]: 2 µg/mL (≈ 6.26 µM)
IC50 [24]: > 30 µM
fraction unbound [10]: 0.193
MIC [25]: 32 µg/mL (≈ 100 µM)
MIC [26]: > 128 µg/mL
IC50 [27]: > 30 µM
MIC [28]: 16 µg/mL (≈ 50.1 µM)
MIC50 [5]: 1 µg/mL (≈ 3.13 µM)
MIC90 [5]: 2 µg/mL (≈ 6.26 µM)
IC50 [29]: > 30 µM
CC50 at 72 h [6]: > 295 µM
MIC [30]: 64 µg/mL (≈ 200 µM)
IC50 [31]: > 30 µM
IC50 [32]: > 30 µM
IC50 [33]: > 30 µM
solubility ([7]; read-out: solubility): > 327 µg/mL
MIC [3]: 0.06 µg/mL (≈ 0.188 µM)
CC50 at 72 h [11]: > 295 µM
MIC [4]: 0.25 µg/mL (≈ 0.783 µM)
MIC [34]: 32 µg/mL (≈ 100 µM)
IC50 [35]: > 30 µM
Activity [36]: 7.1 mg/kg/day
IC50 [37]: > 30 µM

From ChEMBL document CHEMBL4028845, “Design, Synthesis, and Properties of a Potent Inhibitor of Pseudomonas aeruginosa Deacetylase LpxC” (J Med Chem, 2017)
